From ChEMBL document CHEMBL4732214, “Highly Selective Y Receptor Antagonist Binds in an Allosteric Binding Pocket” (J Med Chem, 2021) come the findings set out here.

The source made the active and inactive calls. The calls are words filed in the database; no cut-off is given here.

Test [1] deals with T1, Neuropeptide Y receptor type 4 (Homo sapiens, UniProt P50391). The test can be described thus: Allosteric antagonist activity at human NPY4R expressed in HEK293 cells assessed as reduction in PP-induced arrestin-3 recruitment at 30 uM measured after 30 mins by BRET assay. It counts as cell-based. Particulars: filed as allosteric antagonist. Summed up:
(§1)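 BRET in HEK293 cells transiently expressing Y4R-Rluc8 and venus-arr3. Pretreated with 30 μM compound or DMSO, then read continuously for 30 min after 100 nM PP. Fluorescence/luminescence ratio, unstimulated control subtracted to give netBRET. Rate constant k from a one-phase association fit. N ≥ 4, unpaired t-test.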
A general note: Recruitment of arrestin is a read-out of receptor activation apart from second messengers.

The target of test [2] is T1, Neuropeptide Y receptor type 4. The test can be described thus: Inhibition of 10 nM PP-induced receptor internalization of eYFP-tagged human NPY4R expressed in HEK293 cells at 30 uM after 30 mins by fluorescence microscopy. To be noted: filed as allosteric antagonist. It counts as cell-based. Summed up:
(§2)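 HEK293 cells stably expressing Y4R-eYFP, nuclei stained with Hoechst. Cells given 30 μM compound or DMSO in OptiMEM, then 10 or 100 nM PP (or medium) for 30 min at 37 °C. eYFP imaged at a fixed 400 ms exposure. Cell-surface fluorescence quantified as pixel intensity, normalized to unstimulated DMSO control.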

Test [3] has the same target. Put plainly: Inhibition of receptor internalization of eYFP-tagged human NPY4R expressed in HEK293 cells at 30 uM after 30 mins by fluorescence microscopy. It is filed as cell-based. The procedure, abridged:
as §2

Test [4] concerns the target T2, Neuropeptide Y receptor type 5 (Homo sapiens) (UniProt Q15761).
T2 sequence (whole entry): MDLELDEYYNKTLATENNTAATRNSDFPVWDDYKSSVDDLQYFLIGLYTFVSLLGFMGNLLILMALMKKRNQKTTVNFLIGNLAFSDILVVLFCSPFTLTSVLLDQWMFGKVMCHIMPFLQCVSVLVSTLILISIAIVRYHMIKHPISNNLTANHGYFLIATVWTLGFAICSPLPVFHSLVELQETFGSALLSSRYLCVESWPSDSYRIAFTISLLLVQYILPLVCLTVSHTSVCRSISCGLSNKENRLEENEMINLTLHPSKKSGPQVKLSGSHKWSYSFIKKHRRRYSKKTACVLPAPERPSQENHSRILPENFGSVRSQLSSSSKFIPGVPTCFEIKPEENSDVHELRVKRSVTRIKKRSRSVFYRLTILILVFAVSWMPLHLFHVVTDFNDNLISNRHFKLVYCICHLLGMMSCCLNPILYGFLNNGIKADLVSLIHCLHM
The test can be described thus: Allosteric antagonist activity at […]-tagged human NPY5R expressed in COS7 cells co-expressing Gqi5-alpha assessed as inhibition of NPY-induced Ca2+ flux at 30 uM by Fluo-2 AM dye based fluorescent assay. It is filed as functional, cell-based. The procedure, abridged:
(§3)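 Stable COS7 lines expressing Y1R-, Y2R- or Y5R-eYFP plus chimeric Δ6Gαqi4myr, loaded with 2.4 μM Fluo2-AM in HBSS/20 mM HEPES/2.5 mM probenecid pH 7.4. After 20 s baseline, DMSO or 30 μM compound added, NPY added 110 s later, 140 s run. Read at ex 485/em 525 nm. Signal taken as x-fold over basal, normalized to 1 μM NPY maximum. N ≥ 3.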
(Calcium assays in cells follow changes in intracellular calcium, usually with a dye or a luminescent sensor.)

Test [5] concerns the target T1, Neuropeptide Y receptor type 4. Put plainly: Allosteric antagonist activity at […]-tagged human NPY4R expressed in COS7 cells co-expressing Gqi5-alpha assessed as inhibition of PP-induced Ca2+ flux by Fluo-2 AM dye based fluorescent assay relative to control. It is filed as functional, cell-based.
Test [6] shares this target. Put plainly: Inhibition of 100 nM PP-induced receptor internalization of eYFP-tagged human NPY4R expressed in HEK293 cells at 30 uM after 30 mins by fluorescence microscopy. It is filed as cell-based. Particulars: filed as allosteric antagonist. The procedure, abridged:
as §2

For test [7] the target is unchanged. Put plainly: Allosteric antagonist activity at human NPY4R expressed in HEK293 cells assessed as reduction in rate of PP-induced arrestin-3 recruitment at 30 uM measured after 30 mins by BRET assay. It is filed as cell-based. Particulars: filed as allosteric antagonist. The procedure, abridged: as §1
The target is the same in test [8]. The test can be described thus: Displacement of [125I]-PP from human NPY4R expressed in HEK293 cell membranes assessed as remaining radioligand binding incubated for 5 hrs using 60 pM [125I]-PP by microBeta scintillation counting assay. Particulars: Cell membrane, filed as allosteric antagonist. The procedure, abridged: (§4)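 Membranes from stable HEK293 Y4R-eYFP cells, 0.3 μg in HEPES buffer (25 mM HEPES, […], 1 mM MgCl2, Pefabloc, pH 7.4) with DMSO or compound. Incubated with 60 or 180 pM human ¹²⁵I-PP for 5 h at room temperature. Nonspecific binding set with 1 μM PP. Bound ligand collected on PEI-soaked GF/C filters and counted by scintillation.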
For orientation: Displacement assays read how much labelled ligand stays bound in the presence of the test substance.

For test [9], the system named is COS7. The test can be described thus: Allosteric antagonist activity at human NPY4R chimera containing NPY1R extracellular loop 2 expressed in COS7 cells co-expressing Gqi5-alpha assessed as inhibition of PP-induced Ca2+ flux at 15 uM by Fluo-2 AM dye based fluorescent assay. It is filed as cell-based. The procedure, abridged: (§5)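 Y4R/Y1R chimeras carrying Y1R TM1, TM2 or ECL2 segments, C-terminal eYFP, transiently cotransfected with Δ6Gαqi4myr in COS7 cells. Fluo2-AM Ca²⁺ flux. 15 μM antagonist or DMSO added, followed by PP. Reduction in PP response given relative to DMSO control, normalized to 1 μM PP.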

Test [10] addresses T3, Neuropeptide Y receptor type 1 (Homo sapiens) (UniProt P25929).
T3 sequence (whole entry): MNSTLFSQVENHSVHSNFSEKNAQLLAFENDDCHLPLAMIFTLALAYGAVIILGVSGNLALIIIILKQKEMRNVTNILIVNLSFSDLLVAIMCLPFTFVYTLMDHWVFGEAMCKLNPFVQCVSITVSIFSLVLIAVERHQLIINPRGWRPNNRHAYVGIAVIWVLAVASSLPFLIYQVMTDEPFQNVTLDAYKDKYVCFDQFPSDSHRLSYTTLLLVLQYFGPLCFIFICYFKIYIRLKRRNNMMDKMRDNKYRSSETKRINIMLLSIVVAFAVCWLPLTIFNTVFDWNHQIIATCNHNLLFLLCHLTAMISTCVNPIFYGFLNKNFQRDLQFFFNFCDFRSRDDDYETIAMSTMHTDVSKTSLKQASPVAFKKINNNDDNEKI
The test can be described thus: Allosteric antagonist activity at […]-tagged human NPY1R expressed in COS7 cells co-expressing Gqi5-alpha assessed as inhibition of NPY-induced Ca2+ flux at 30 uM by Fluo-2 AM dye based fluorescent assay. It is filed as functional, cell-based. Summed up: as §3

The test system of test [11] is COS7. Put plainly: Allosteric antagonist activity at human NPY4R chimera containing NPY1R transmembrane helix 2 expressed in COS7 cells co-expressing Gqi5-alpha assessed as inhibition of PP-induced Ca2+ flux at 15 uM by Fluo-2 AM dye based fluorescent assay. It counts as cell-based. The procedure, abridged: as §5
Test [12] has as its target T4, Neuropeptide Y receptor type 2 (Homo sapiens) (UniProt P49146).
T4 sequence (whole entry): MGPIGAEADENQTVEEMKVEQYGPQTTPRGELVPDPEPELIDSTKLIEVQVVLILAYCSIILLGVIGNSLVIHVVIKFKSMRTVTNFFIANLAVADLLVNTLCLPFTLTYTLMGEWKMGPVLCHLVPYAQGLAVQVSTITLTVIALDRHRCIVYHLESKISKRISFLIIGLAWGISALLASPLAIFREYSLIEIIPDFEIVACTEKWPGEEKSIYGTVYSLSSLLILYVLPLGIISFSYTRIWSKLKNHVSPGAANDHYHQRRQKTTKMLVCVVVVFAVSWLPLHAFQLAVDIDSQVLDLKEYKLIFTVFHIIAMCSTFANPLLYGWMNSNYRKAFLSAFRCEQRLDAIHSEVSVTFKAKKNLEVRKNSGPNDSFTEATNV
The test can be described thus: Allosteric antagonist activity at […]-tagged human NPY2R expressed in COS7 cells co-expressing Gqi5-alpha assessed as inhibition of NPY-induced Ca2+ flux at 30 uM by Fluo-2 AM dye based fluorescent assay. It counts as functional, cell-based. The procedure, abridged:
as §3

The target of test [13] is T1, Neuropeptide Y receptor type 4. Put plainly: Displacement of [125I]-PP from human NPY4R expressed in HEK293 cell membranes assessed as remaining radioligand binding incubated for 5 hrs using 180 pM [125I]-PP by microBeta scintillation counting assay. Particulars: Cell membrane. Summed up:
as §4

Test [14] shares this target. Put plainly: Displacement of [125I]-PP from human NPY4R expressed in HEK293 cell membranes incubated for 5 hrs by microBeta scintillation counting assay. To be noted: Cell membrane, filed as allosteric antagonist. Summed up: as §4
Test [15] concerns COS7. Put plainly: Allosteric antagonist activity at human NPY4R chimera containing NPY1R transmembrane helix 1 expressed in COS7 cells co-expressing Gqi5-alpha assessed as inhibition of PP-induced Ca2+ flux at 15 uM by Fluo-2 AM dye based fluorescent assay. It is filed as cell-based. The procedure, abridged:
as §5

The target in test [16] is T5, Neuropeptide Y receptor type 2 (Mus musculus) (UniProt P97295).
T5 sequence (whole entry): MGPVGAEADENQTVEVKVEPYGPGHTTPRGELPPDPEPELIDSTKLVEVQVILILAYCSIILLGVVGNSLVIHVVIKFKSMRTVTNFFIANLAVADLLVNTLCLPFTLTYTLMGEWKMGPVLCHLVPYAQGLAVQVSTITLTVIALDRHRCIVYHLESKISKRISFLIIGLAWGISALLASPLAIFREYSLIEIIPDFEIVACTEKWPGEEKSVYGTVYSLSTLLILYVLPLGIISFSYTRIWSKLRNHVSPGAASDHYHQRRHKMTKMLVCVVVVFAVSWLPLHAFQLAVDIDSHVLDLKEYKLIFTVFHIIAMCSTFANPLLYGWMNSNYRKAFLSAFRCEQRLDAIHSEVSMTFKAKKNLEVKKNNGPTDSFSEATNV
The test can be described thus: Allosteric antagonist activity at NPY2R in mouse descending colon mucosa assessed as reduction in PYY-induced ion transport at 30 uM by electrophysiology.

In test [17] the target is T6, Neuropeptide Y receptor type 1 (Mus musculus) (UniProt Q04573).
T6 sequence (whole entry): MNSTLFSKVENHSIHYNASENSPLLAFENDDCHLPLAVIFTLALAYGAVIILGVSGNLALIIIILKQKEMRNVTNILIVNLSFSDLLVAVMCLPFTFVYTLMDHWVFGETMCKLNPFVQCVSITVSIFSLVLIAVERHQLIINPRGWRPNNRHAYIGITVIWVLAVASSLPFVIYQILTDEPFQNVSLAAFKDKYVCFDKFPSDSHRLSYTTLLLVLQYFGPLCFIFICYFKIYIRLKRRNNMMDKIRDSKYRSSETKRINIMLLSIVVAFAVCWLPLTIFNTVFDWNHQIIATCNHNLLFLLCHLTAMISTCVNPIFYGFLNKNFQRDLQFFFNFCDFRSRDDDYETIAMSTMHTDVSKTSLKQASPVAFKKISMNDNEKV
Put plainly: Allosteric antagonist activity at NPY1R in mouse descending colon mucosa assessed as reduction in PYY-induced ion transport at 0.3 to 30 uM by electrophysiology. To be noted: dose 0.3-30 µM.

Test [18] has as its target T6, Neuropeptide Y receptor type 1 (Mus musculus). The test can be described thus: Allosteric antagonist activity at NPY1R in mouse descending colon mucosa assessed as reduction in PYY-induced ion transport at 30 uM by electrophysiology.
Test [19] concerns the target T5, Neuropeptide Y receptor type 2 (Mus musculus). Put plainly: Allosteric antagonist activity at NPY2R in mouse descending colon mucosa assessed as reduction in PYY-induced ion transport at 0.3 to 30 uM by electrophysiology. To be noted: dose 0.3-30 µM.

T1 sequence (P50391 whole entry): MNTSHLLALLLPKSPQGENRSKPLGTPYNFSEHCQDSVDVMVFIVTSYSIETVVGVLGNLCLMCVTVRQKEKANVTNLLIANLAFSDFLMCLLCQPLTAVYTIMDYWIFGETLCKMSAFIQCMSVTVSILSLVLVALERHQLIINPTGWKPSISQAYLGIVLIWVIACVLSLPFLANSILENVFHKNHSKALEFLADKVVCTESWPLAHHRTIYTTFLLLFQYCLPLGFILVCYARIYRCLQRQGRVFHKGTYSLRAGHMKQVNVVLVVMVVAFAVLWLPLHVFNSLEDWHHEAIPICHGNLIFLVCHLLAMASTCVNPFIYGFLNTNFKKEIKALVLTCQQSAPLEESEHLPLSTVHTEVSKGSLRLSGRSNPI

For the molecule `CS(=O)(=O)N1CCCCC1C(=O)Nc1nc2cc3c(cc2s1)OCCO3` (racemic), the inhibition result in test [1], in test [2], in test [6] and in test [7] was “Active” in each case. The inhibition entry (in test [3]; in test [4]; with COS7 [9]; in test [10]; in the test on COS7 [11]; in [12]) was “inactive” in each case. The inhibition entry (in [13]; with COS7 [15]) was “inactive” each time. In [5] (read-out: IC50), the half-inhibitory concentration (IC50) is 4 µM. Besides, the Activity in test [8] stood at 15%. Also, in test [14], the inhibition result was “Dose-dependent effect”.

For `CS(=O)(=O)N1CCCC[C@@H]1C(=O)Nc1nc2cc3c(cc2s1)OCCO3`, the inhibition result in test [16], in test [17], in test [18] and in [19] was “inactive” each time. For the same molecule, the pIC50 result in test [5] was “inactive”. Besides, in test [5] (cos7), the IC50 entry is reported as “Not Active”.

As a reminder, the IC50 is the concentration needed to halve the response being measured.
